Laboratory results: ChEMBL document CHEMBL4814039, “Identification of non-covalent SARS-CoV-2 main protease inhibitors by a virtual screen of commercially available drug-like compounds” (Bioorg Med Chem Lett, 2021)

Molecular target: Replicase polyprotein 1ab (Severe acute respiratory syndrome coronavirus 2) (UniProt P0DTD1)
Experiment: Inhibition of SARS-CoV-2 main protease at 50 uM using Dabcy1-KTSAVLQSGFRKM-E-Edans-NH2 as substrate incubated for 10 mins followed by substrate addition by FRET assay relative to control
In short: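 Mpro, 0.5 µM final, in pH 7.3 buffer (20 mM Tris-HCl, 100 mM NaCl, 1 mM EDTA, 1 mM DTT) preincubated with compound (50 µM final, from DMSO stock) at 37 °C for 10 min. Reaction started with FRET substrate solution at 20 µM. Read ex 360/em 460 nm. Inhibition is from the initial linear ΔRFU/s versus a DMSO-only control. Triplicate, mean ± SD.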

| Structure (SMILES) | inhibition [%] |
| --- | --- |
| Cc1ccc2c(c1)NC1(CCN(C(=O)Cc3ccc(F)cc3)CC1)c1cccn1-2 | 6.29 |
| O=C(CN1C(=O)c2ccccc2N2C(=O)c3ccccc3[C@H]12)Nc1cccc(O)c1 | 5.21 |
| Cc1cccc(Nc2nc(C(=O)N3CCc4ccccc43)nc3ccccc23)c1 | 45.7 |
| Fc1ccc([C@H]2Oc3ccccc3[C@H]3CC(c4ccc5c(c4)OCO5)=NN32)cc1 | 6.87 |
| Cc1cccc2[nH]c([C@H]3CCCN(C(=O)c4nc5ccccn5c4F)C3)nc12 | 11.1 |
| O=C(NCc1ccc2c(c1)OCO2)c1ccc2nc3[nH]c4ccccc4c3nc2c1 | 35.6 |
| CC1=NN(c2ccc3ccccc3c2)C(=O)/C1=C1/C(=O)Nc2ccc(Cl)cc21 | 16.6 |
| Cc1ccc(-n2nc(C)c3c(C)cc(OCc4ccc5nonc5c4)nc32)cc1 | 5.26 |
| CC(=O)N1N=C(c2cc(-c3ccccc3)nc3ccccc23)O[C@H]1c1ccccc1 | 14.3 |
| O=C1C[C@H](c2ccc(Cl)cc2)N2N=C(N3C(=O)[C@H]4CCCC[C@H]4C3=O)NC2=N1 | 8.84 |
| Cc1cccc2cc(-c3c4cn[nH]c4nc4c3oc3c(O)c(O)ccc34)c(=O)[nH]c12 | 76.6 |
| O=C(c1ccc2ccccc2n1)N1CCc2c(nc(-c3ccccc3)[nH]c2=O)C1 | 1.16 |
| O=c1oc2ccccc2c(O)c1[C@H]1c2ncccc2-c2c1c(=O)oc1ccccc21 | 8.23 |
| O=C(c1cc2nccc(-c3ccc4ccccc4c3)n2n1)N1CCN2CCC[C@H]2C1 | 9.38 |
| Cn1c2ccccc2c(=O)c2c1nc(Cc1ccccc1)n1c3ccccc3nc21 | 7.42 |
| Cc1cc(C)nc(-n2nc(C)c3c2NC(=O)C[C@@H]3c2ccc3ccccc3c2)n1 | 7.54 |
| Cn1c2ccccc2c2cc([C@@H]3N[C@H](C(=O)O)Cc4c3[nH]c3ccccc43)ccc21 | 6.54 |
